In ChEMBL document CHEMBL1140169, “Discovery of novel PPAR ligands by a virtual screening approach based on pharmacophore modeling, 3D shape, and electrostatic similarity screening” (J Med Chem, 2008):
Activity calls are given as the source filed them. The calls are words filed in the database; no cut-off is given here.

How the values were obtained:
[1] = biological target: T1, Peroxisome proliferator-activated receptor alpha (Homo sapiens) (UniProt Q07869); assay: Activation of human PPARalpha ligand binding domain expressed in mouse Hepa 1-6 cells co-transfected with fused Gal4-DBD at 10 uM after 18 hrs by luciferase reporter gene assay relative to GW-7647; format: cell-based
T1 sequence (whole entry): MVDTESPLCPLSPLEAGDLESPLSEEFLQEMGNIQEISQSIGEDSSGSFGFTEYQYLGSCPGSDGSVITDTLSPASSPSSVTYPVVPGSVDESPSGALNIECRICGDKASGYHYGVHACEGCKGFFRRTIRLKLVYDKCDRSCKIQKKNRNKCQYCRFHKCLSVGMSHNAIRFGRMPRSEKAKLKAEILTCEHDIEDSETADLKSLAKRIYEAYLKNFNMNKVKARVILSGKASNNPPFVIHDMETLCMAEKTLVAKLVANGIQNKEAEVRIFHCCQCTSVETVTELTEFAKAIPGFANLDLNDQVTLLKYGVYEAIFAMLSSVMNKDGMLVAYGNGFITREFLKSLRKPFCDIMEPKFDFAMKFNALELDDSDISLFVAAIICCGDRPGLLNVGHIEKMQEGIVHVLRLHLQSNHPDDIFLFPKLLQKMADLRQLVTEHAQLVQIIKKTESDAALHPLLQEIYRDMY
Outline: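 Gal4-hPPARα-LBD/UAS-luciferase transactivation in Hepa 1-6 cells (Metafectene transfection, β-gal normalization). Compound at 10 µM was added 6 h post-transfection and read 18 h later. Activity is given as percent of the response to 30 nM GW7647. Triplicates measured in duplicate.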

[2] = biological target: T1, Peroxisome proliferator-activated receptor alpha (Homo sapiens); assay: Activation of human PPARalpha ligand binding domain expressed in mouse Hepa 1-6 cells co-transfected with fused Gal4-DBD at 0.1 to 10 uM by luciferase reporter gene assay relative to control; format: cell-based
Outline: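 Hepa 1-6 cells (MEM, 10% FCS, penicillin/streptomycin) transfected at 50–70% confluence using Metafectene with Gal4-hPPARα-LBD (0.001 µg plus 0.099 µg pBSK), 4xUAS-TK-Luc reporter and CMV-β-galactosidase. Six hours later, compound was added at 0.1, 1 and 10 µM. Lysis and luminometry after 18 h. Luciferase normalized to β-gal, expressed as fold induction over 0.1% DMSO vehicle. Triplicates, each measured in duplicate.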

[3] = biological target: T2, Peroxisome proliferator-activated receptor delta (Homo sapiens, UniProt Q03181); assay: Displacement of fluorescent pan PPAR agonist form GST-tagged human PPARdelta ligand binding domain by FRET assay
T2 sequence (Q03181 whole entry): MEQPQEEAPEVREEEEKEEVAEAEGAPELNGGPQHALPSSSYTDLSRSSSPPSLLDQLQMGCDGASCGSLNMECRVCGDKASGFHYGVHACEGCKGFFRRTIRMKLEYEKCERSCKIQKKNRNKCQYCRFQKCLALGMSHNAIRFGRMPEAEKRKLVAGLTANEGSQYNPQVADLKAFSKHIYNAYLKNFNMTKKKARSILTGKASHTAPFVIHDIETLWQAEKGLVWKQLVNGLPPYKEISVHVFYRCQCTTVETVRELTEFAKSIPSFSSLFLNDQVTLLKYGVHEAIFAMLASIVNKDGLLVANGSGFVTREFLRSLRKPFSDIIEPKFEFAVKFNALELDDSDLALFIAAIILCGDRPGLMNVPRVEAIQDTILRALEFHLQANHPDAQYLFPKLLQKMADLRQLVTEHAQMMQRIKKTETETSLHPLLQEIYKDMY
Outline: (§1)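 TR-FRET (LanthaScreen) competitive binding: purified GST-tagged PPAR LBD labelled with terbium anti-GST antibody, with a fluorescent pan-PPAR agonist tracer. Displacement was read as RFU over dose-response series in triplicate. IC50 came from a one-site sigmoidal fit. Reference ligands were GW7647 (PPARα) and L165041 (PPARδ).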

[4] = biological target: T3, Peroxisome proliferator-activated receptor alpha (Homo sapiens, UniProt Q07869); assay: Displacement of fluorescent pan PPAR agonist form GST-tagged human PPARalpha ligand binding domain by FRET assay; outline: as §1
T3 sequence (Q07869 whole entry): T1 sequence (whole entry)

[5] = biological target: T4, Peroxisome proliferator-activated receptor gamma (Homo sapiens) (UniProt P37231); assay: Activation of human PPARgamma ligand binding domain expressed in MEF cells co-transfected with fused Gal4-DBD at 10 uM after 18 hrs by luciferase reporter gene assay relative to rosiglitazone; format: cell-based
T4 sequence (whole entry): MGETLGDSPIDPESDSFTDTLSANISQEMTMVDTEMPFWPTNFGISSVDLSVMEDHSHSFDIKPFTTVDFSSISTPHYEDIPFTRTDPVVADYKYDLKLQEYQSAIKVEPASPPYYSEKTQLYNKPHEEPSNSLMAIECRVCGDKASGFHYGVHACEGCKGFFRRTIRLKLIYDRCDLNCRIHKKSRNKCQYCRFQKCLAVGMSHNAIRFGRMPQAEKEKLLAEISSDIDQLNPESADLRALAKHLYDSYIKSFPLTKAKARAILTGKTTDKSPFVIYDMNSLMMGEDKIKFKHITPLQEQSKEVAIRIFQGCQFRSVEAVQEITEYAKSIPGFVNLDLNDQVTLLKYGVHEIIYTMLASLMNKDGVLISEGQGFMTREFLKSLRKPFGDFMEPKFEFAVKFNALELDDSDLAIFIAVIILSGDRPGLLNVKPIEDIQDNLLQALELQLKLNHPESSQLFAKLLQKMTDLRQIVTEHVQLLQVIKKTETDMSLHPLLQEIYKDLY
Outline: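 MEFs (DMEM, 10% calf serum) transfected with Gal4-hPPARγ-LBD, 4xUAS-TK-Luc and CMV-β-gal by Metafectene. Compound at 10 µM was added 6 h later and luciferase/β-gal read after 18 h. Activity is expressed as percent of the response to 1 µM rosiglitazone. Triplicates measured in duplicate.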

[6] = biological target: T5, Peroxisome proliferator-activated receptor gamma (Homo sapiens, UniProt P37231)
T5 sequence (P37231 whole entry): T4 sequence (whole entry)

[7] = biological target: T6, Peroxisome proliferator-activated receptor delta (Homo sapiens) (UniProt Q03181); assay: Antagonist activity at human PPARdelta ligand binding domain expressed in MEF cells co-transfected with Gal4-DBD assessed as reduction of L165041-induced transactivation response at 1 uM by luciferase reporter gene assay; format: cell-based
T6 sequence (whole entry): T2 sequence (Q03181 whole entry)
Outline: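 MEFs transfected with Gal4-hPPARδ-LBD, UAS-luciferase reporter and CMV-β-gal. Starting 6 h post-transfection, cells were co-treated with 1 µM L165041 and a range of compound doses. After 18 h, β-gal-normalized luciferase was compared with the L165041 response. Triplicates measured in duplicate.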

Row | SMILES | Activity [1] [%] | Activity [2] | IC50 [3] [µM] | IC50 [4] [µM] | Activity [5] [%] | IC50 [6] [µM] | Activity [7]
1 | CCn1c(SCC(=O)Nc2ccc(C(=O)O)cc2)nnc1-c1cc2cccc(OC)c2o1 | 15 | Active | 390 | 1 | – | – | –
2 | O=C(O)c1ccc(COc2ccc3ccccc3c2/C=N/c2ccc(N3CCOCC3)cc2)cc1 | 15 | Active | 34 | 43 | – | – | –
3 | CCOC(=O)C[C@H](C)NC(=O)c1csc(C2CCN(C(=O)c3c(F)cccc3Cl)CC2)n1 | 20 | Active | – | – | 15 | 44 | –

The next lines start with the values.

Row | Activity [1] [%] | Activity [2] | IC50 [3] [µM] | IC50 [4] [µM] | Activity [5] [%] | IC50 [6] [µM] | Activity [7] | SMILES
4 | 40 | Active | – | 1.5 | – | – | – | CCOC(=O)N1CCc2c(sc(NC(=O)Cc3ccc(OC)cc3)c2C(=O)Nc2ccc(C(=O)OC)cc2)C1
5 | – | Active | 7.2 | – | 20 | 13 | Active | COC(=O)c1ccc(NC(=O)C[C@H]2C(=O)N(c3cccc(OC)c3)C(=O)N2Cc2ccc(OC)cc2)cc1
